In ChEMBL document CHEMBL1121527, “Heterocyclic analogues of the antihypertensive beta-adrenergic blocking agent (S)-2-[3-(ter-butylamino)-2-hydroxypropoxy]-3-cyanopyridine” (1980):
Several values for one entry are separate records, joined by “and”; a condition that tells them apart may be missing. Identical values can stand only once.

Key:
Rattus norvegicus [1] = assay: Tested for maximum fall in mean arterial pressure in Spontaneously hypertensive rats after peroral administration by using 1% methyl cellulose as vehicle at 20 mg/kg; assay type: functional; settings: route oral
Rattus norvegicus [2] = assay: Tested for maximum fall in mean arterial pressure in Spontaneously hypertensive rats after peroral administration by using 1% methyl cellulose as vehicle at 5 mg/kg; assay type: functional; settings: route oral
Rattus norvegicus [3] = assay: Tested for maximum fall in mean arterial pressure in Spontaneously hypertensive rats after peroral administration by using 1% methyl cellulose as vehicle at 80 mg/kg; assay type: functional; settings: route oral
Rattus norvegicus [4] = assay: Tested for maximum fall in mean arterial pressure in Spontaneously hypertensive rats after peroral administration by using 1% methyl cellulose as vehicle at 1.25 mg/kg; assay type: functional; settings: route oral
Canis familiaris [5] = assay: Tested for increase in iliac blood flow was measured in anesthetized dogs before timolol administered intra arterially at dose […]; assay type: functional, Canis lupus familiaris, Artery
Outline: (§1)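 Adult mongrel dogs of either sex (8–13 kg) under vinbarbital 50 mg/kg iv, with vagi cut and trachea cannulated. Carotid arterial pressure recorded. A 3.0 mm flow transducer on the right iliac artery. Intraarterial injections via a left femoral catheter tipped at the iliac bifurcation. Isoproterenol 0.4 μg ia given before and after timolol (320, 800 or 2000 μg/kg iv) to check β-blockade.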

Canis familiaris [6] = assay: Tested for increase in iliac blood flow was measured in anesthetized dogs before timolol administered intra arterially at dose 400 mg/kg
Canis familiaris [7] = assay: Beta adrenergic blockade activity was measured in anesthetized dogs by blockade of isoproterenol induced hypotension after iv administration; assay type: functional; settings: Canis lupus familiaris
Outline: (§2)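 Mongrel dogs of either sex (8–13 kg) anesthetized with vinbarbital 50 mg/kg iv. Vagi cut, trachea cannulated, with artificial respiration only if required. Blood pressure recorded via femoral artery catheter and heart rate from the pressure pulse. Drugs given through a femoral vein catheter. Isoproterenol challenge at 0.5 μg/kg iv; the resulting hypotension and tachycardia were computed.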

Canis familiaris [8] = assay: Beta adrenergic blockade activity was measured in anesthetized dogs by blockade of isoproterenol induced tachycardia after iv administration; assay type: functional; settings: Canis lupus familiaris; outline: as §2
Canis familiaris [9] = assay: Tested for increase in iliac blood flow was measured in anesthetized dogs after timolol administered intravenous at dose 2000 mg/kg; assay type: functional, Canis lupus familiaris, Artery; outline: as §1
Canis familiaris [10] = assay: Tested for increase in iliac blood flow was measured in anesthetized dogs after timolol administered intravenous at dose 1600 mg/kg; assay type: functional, Canis lupus familiaris, Artery
Rattus norvegicus [11] = assay: Tested for maximum fall in mean arterial pressure in Spontaneously hypertensive rats after peroral administration by using 1% methyl cellulose as vehicle at 0.078 mg/kg; assay type: functional; settings: route oral
Rattus norvegicus [12] = assay: Tested for maximum fall in mean arterial pressure in Spontaneously hypertensive rats after peroral administration by using 1% methyl cellulose as vehicle at 0.312 mg/kg; assay type: functional; settings: route oral
Rattus norvegicus [13] = assay: Comparative effect on Maximum fall in mean arterial pressure of spontaneously hypertensive rat at the dose 1.25 mg/kg per os; assay type: functional, Artery
Rattus norvegicus [14] = assay: Comparative effect on Maximum fall in mean arterial pressure of spontaneously hypertensive rat at the dose 0.625 mg/kg per os; assay type: functional, Artery
Rattus norvegicus [15] = assay: Comparative effect on Maximum fall in mean arterial pressure of spontaneously hypertensive rat at the dose 0.312 mg/kg per os; assay type: functional, Artery
Canis familiaris [16] = assay: Tested for increase in iliac blood flow was measured in anesthetized dogs after timolol administered intravenous at dose 800 mg/kg; assay type: functional, Canis lupus familiaris, Artery; outline: as §1
Canis familiaris [17] = assay: Tested for increase in iliac blood flow was measured in anesthetized dogs after timolol administered intravenously at dose 800 µg/kg

Cc1sc(-c2ccncc2)nc1OC[C@@H](O)CNC(C)(C)C
MAP (Rattus norvegicus [1]): 41 mmHg
MAP (Rattus norvegicus [2]): 8 mmHg

CC(C)(C)NCC(O)COc1nsnc1C#N (configuration not stated)
MAP (Rattus norvegicus [2]): 9 mmHg

CC(C)(C)NC[C@H](O)COc1nc(-c2ccccc2)sc1C#N
MAP (Rattus norvegicus [1]): 9 mmHg
MAP (Rattus norvegicus [2]): 11 mmHg
MAP (Rattus norvegicus [3]): 14 mmHg

Cc1nc(OCC(O)CNC(C)(C)C)c(C(N)=O)s1 (racemic)
MAP (Rattus norvegicus [4]): 22 mmHg
MAP (Rattus norvegicus [1]): 23 mmHg
MAP (Rattus norvegicus [2]): 30 mmHg

NNc1nncc2ccccc12 [HYDRALAZINE]
Activity (Canis familiaris [5]): 66 mL/min
Activity (Canis familiaris [6]): 78 mL/min

CSc1nc(OCC(O)CNC(C)(C)C)c(C(N)=O)s1 (configuration not stated)
MAP (Rattus norvegicus [1]): 11 mmHg

CC(C)(C)NCC(O)COc1nscc1C#N (configuration not stated)
Activity (Canis familiaris [5]): 22 mL/min
ED50 (Canis familiaris [7]): 27 µg/kg
ED50 (Canis familiaris [8]): 28 µg/kg
MAP (Rattus norvegicus [1]): 52 mmHg
MAP (Rattus norvegicus [2]; 5 mg/kg): 27 mmHg and 9 mmHg
Activity (Canis familiaris [9]): 20 mL/min

CC(C)(C)NCC(O)COc1nscc1Br (configuration not stated)
Activity (Canis familiaris [10]): 33 mL/min
Activity (Canis familiaris [5]): 31 mL/min
ED50 (Canis familiaris [7]): 3 µg/kg
ED50 (Canis familiaris [8]): 3 µg/kg
MAP (Rattus norvegicus [1]): 30 mmHg
MAP (Rattus norvegicus [2]): 41 mmHg

CC(C)(C)NCC(O)COc1nccnc1C#N (configuration not stated)
MAP (Rattus norvegicus [1]): 8 mmHg

CC(C)(C)NC[C@H](O)COc1nc(-c2ccccc2)sc1C(N)=O
MAP (Rattus norvegicus [1]): 15 mmHg

CC(C)(C)NCC(O)COc1ncsc1C#N (configuration not stated)
MAP (Rattus norvegicus [11]): 11 mmHg
Activity (Canis familiaris [5]): 125 mL/min
MAP (Rattus norvegicus [12]): 26 mmHg
ED50 (Canis familiaris [7]): 30 µg/kg
ED50 (Canis familiaris [8]): 10 µg/kg
MAP (Rattus norvegicus [4]): 29 mmHg
MAP (Rattus norvegicus [1]): 37 mmHg
MAP (Rattus norvegicus [2]): 42 mmHg

CC(C)(C)NCC(O)COc1ccsn1 (configuration not stated)
MAP (Rattus norvegicus [4]): 8 mmHg
MAP (Rattus norvegicus [1]): 22 mmHg
MAP (Rattus norvegicus [2]): 26 mmHg

CC(C)(C)NC[C@H](O)COc1nsnc1N1CCOCC1 [TIMOLOL]
MAP (Rattus norvegicus [13]): -1 mmHg
MAP (Rattus norvegicus [14]): 0 mmHg
MAP (Rattus norvegicus [15]): 3 mmHg
ED50 (Canis familiaris [7]): 1.3 µg/kg
ED50 (Canis familiaris [8]): 2.4 µg/kg

CC(C)(C)NCC(O)COc1nc2ccncc2cc1C#N (configuration not stated)
MAP (Rattus norvegicus [1]): 22 mmHg

Cc1sc(-c2ccccc2)nc1OC[C@@H](O)CNC(C)(C)C
MAP (Rattus norvegicus [1]): 17 mmHg
MAP (Rattus norvegicus [3]): 12 mmHg

Cc1nc(OC[C@@H](O)CNC(C)(C)C)c(C#N)s1
MAP (Rattus norvegicus [1]): 21 mmHg

CC(C)(C)NCC(O)COc1ncccc1C#N (configuration not stated)
MAP (Rattus norvegicus [11]): 19 mmHg
Activity (Canis familiaris [5]): 98 mL/min
MAP (Rattus norvegicus [12]): 30 mmHg
ED50 (Canis familiaris [7]): 5.2 µg/kg
Activity (Canis familiaris [16]): 62 mL/min
ED50 (Canis familiaris [8]): 1.5 µg/kg
Activity (Canis familiaris [17]): 38 mL/min
MAP (Rattus norvegicus [4]): 47 mmHg
Activity (Canis familiaris [9]): 90 mL/min

Cc1nc(OC[C@@H](O)CNC(C)(C)C)c(C(N)=O)s1
MAP (Rattus norvegicus [1]): 11 mmHg

CCOC(=O)c1sc(-c2ccccc2)nc1OC[C@@H](O)CNC(C)(C)C
MAP (Rattus norvegicus [1]): 10 mmHg

CC(C)NCC(O)COc1cccc2ccccc12 (configuration not stated) [PROPRANOLOL]
ED50 (Canis familiaris [7]): 19 µg/kg
ED50 (Canis familiaris [8]): 51 µg/kg
MAP (Rattus norvegicus [4]): 12 mmHg
MAP (Rattus norvegicus [1]): 14 mmHg
MAP (Rattus norvegicus [2]): 7 mmHg

CCOC(=O)c1sc(SC)nc1OCC(O)CNC(C)(C)C (configuration not stated)
MAP (Rattus norvegicus [1]): 15 mmHg

CCOC(=O)c1scnc1OCC(O)CNC(C)(C)C (configuration not stated)
MAP (Rattus norvegicus [1]): 9 mmHg

CC(C)(C)NCC(O)COc1nc2ncccc2cc1C#N (configuration not stated)
Activity (Canis familiaris [5]): 0 mL/min
MAP (Rattus norvegicus [1]): 28 mmHg
MAP (Rattus norvegicus [2]): 22 mmHg
